Reference: ChEMBL document CHEMBL1124161, “4-Hydroxy-3-quinolinecarboxamides with antiarthritic and analgesic activities” (J Med Chem, 1988)
Calls of active or inactive are those of the source. No cut-off for these calls is given here.

Assays:
Mus musculus [1] = assay: Analgesic activity against acetic acid induced writhing test in mouse after peroral administration; assay type: functional
Rattus norvegicus [2] = assay: Antiinflammatory activity against carrageenan-induced foot edema in rat after peroral administration of 100 mg/kg; IA=Inactive; assay type: functional, organism-based; set-up: dose 100 mg/kg
Mus musculus [3] = assay: Analgesic activity against acetic acid induced writhing test in mouse administered po at 100 mg/kg; IA=Inactive; assay type: functional, organism-based; set-up: dose 100 mg/kg
In short: (§1)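 Female mice (20–22 g), groups of 10, fasted 7 h; drug given orally 30 min before intraperitoneal injection of 0.2 mL 1% aqueous acetic acid. Stretching/writhing movements counted from minute 5 to 20 after irritant.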

Rattus norvegicus [4] = assay: Anti-arthritis activity against adjuvant-induced arthritis in rats after peroral administration; assay type: functional
In short: (§2)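 Groups of five male Lewis rats, 40–50 days old, given intraplantar injection in right hind paw of 0.6 mg Mycobacterium butyricum in 0.1 mL Bayol 55. Drug given in food from adjuvant day to day 17. Injected and noninjected hind paw volumes measured day 17 against normal controls. ED50 by least-squares curve fitting or Litchfield–Wilcoxon probit.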

Rattus norvegicus [5] = assay: Ulcerogenic effect after oral administration (gastric ulcer); assay type: functional
In short: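 Groups of eight female rats (120–150 g), fasted 24 h, dosed orally; killed 7 h later and stomachs scored. Ulceration index = (mean ulcer degree × rats with ulcers / number of rats) × 100, ulcers being scores above 0.5. ED100 (index 100, max 300) read graphically.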

Rattus norvegicus [6] = species on record: Rattus norvegicus; assay: Antiarthritis activity against adjuvant-induced arthritis in rats; assay type: functional; in short: as §2
Rattus norvegicus [7] = assay: Antiinflammatory activity against carrageenan-induced foot edema in rat after peroral administration; assay type: functional; conditions: po
In short: (§3)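 Groups of eight male Sprague-Dawley rats (150–180 g) dosed orally at the time of subplantar injection of 0.5 mg carrageenin. Paw volume difference measured before and 5 h after injection. Expressed as ED40, estimated graphically or by Litchfield–Wilcoxon probit analysis.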

[8] = biological target: T1, Polyunsaturated fatty acid 5-lipoxygenase (Rattus norvegicus, UniProt P12527); assay: Inhibition of 5-lipoxygenase from rat peritoneal neutrophils in vitro
T1 sequence (P12527 whole entry): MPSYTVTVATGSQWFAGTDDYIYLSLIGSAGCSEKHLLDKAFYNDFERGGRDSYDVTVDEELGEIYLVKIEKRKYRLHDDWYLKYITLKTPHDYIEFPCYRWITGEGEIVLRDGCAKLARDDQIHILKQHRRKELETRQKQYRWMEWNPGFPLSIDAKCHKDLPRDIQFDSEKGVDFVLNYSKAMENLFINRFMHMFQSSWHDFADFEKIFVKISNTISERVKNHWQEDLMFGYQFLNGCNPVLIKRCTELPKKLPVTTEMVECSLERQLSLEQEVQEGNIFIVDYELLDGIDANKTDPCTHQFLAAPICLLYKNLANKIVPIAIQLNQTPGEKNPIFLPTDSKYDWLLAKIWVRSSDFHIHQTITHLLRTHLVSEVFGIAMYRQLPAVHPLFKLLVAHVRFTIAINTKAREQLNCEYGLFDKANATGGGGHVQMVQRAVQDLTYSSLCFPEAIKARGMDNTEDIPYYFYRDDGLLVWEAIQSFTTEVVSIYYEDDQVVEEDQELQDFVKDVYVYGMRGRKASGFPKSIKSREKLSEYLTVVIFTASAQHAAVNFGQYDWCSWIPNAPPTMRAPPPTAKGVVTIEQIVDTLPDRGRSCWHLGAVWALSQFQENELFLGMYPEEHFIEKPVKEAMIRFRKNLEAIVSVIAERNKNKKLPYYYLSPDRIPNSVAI

Cyclooxygenase = biological target: T2, Cyclooxygenase (Bos taurus, UniProt O62664+O62698); assay: Inhibition of bovine Prostaglandin G/H synthase in seminal vesicle microsomes in vitro
T2 sequence (O62664 whole entry): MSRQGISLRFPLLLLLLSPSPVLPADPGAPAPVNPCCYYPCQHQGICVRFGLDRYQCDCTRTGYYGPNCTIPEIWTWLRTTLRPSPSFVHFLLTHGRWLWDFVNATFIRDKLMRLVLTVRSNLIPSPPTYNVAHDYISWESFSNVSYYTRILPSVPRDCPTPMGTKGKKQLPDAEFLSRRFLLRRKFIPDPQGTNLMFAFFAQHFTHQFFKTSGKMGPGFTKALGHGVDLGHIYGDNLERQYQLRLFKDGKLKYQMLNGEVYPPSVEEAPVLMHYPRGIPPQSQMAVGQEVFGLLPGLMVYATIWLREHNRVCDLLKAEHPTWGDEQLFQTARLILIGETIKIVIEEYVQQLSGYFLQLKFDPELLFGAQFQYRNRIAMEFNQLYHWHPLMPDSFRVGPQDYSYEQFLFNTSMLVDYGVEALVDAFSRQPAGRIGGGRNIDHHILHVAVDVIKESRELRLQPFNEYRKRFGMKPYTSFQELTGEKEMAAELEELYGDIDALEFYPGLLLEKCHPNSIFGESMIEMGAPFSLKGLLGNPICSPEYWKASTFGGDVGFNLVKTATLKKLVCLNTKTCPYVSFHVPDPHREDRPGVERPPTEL
T2 sequence (O62698 whole entry): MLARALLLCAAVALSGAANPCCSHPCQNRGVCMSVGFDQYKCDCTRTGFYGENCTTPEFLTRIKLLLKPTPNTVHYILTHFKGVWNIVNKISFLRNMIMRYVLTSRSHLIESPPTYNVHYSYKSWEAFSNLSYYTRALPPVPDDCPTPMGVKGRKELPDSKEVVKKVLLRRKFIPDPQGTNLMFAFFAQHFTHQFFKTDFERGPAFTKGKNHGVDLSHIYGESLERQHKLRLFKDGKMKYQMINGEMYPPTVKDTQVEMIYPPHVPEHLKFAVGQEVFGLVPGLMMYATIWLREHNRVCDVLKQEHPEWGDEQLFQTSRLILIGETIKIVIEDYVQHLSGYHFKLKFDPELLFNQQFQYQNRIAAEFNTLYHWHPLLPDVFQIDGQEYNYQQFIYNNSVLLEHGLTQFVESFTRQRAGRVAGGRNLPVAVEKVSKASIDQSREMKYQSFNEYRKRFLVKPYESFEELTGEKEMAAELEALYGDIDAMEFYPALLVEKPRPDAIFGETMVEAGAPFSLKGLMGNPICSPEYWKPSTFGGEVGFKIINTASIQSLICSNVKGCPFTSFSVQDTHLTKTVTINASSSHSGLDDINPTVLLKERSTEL

Rattus norvegicus [9] = assay: Antiinflammatory activity against carrageenan-induced foot edema in rat administered po at 100 mg/kg; IA=Inactive; assay type: functional, organism-based; set-up: dose 100 mg/kg
Rattus norvegicus [10] = assay: Antiarthritis activity against adjuvant-induced arthritis in rats administered po at 10 mg/kg; IA= Inactive; assay type: functional, organism-based; set-up: dose 10 mg/kg
Rattus norvegicus [11] = assay: Antiinflammatory activity against carrageenan-induced foot edema in rat after oral administration of 20 mg/kg; IA=Inactive; assay type: functional, organism-based; set-up: dose 20 mg/kg
Mus musculus [12] = assay: Analgesic activity against acetic acid induced writhing test in mouse administered po at 50 mg/kg; IA=Inactive; assay type: functional, organism-based; set-up: dose 50 mg/kg; in short: as §1
Mus musculus [13] = assay: Analgesic activity against acetic acid induced writhing test in mouse after peroral administration, treatment 6 hr before testing; assay type: functional; conditions: po
In short: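 Groups of 10 female mice (20–22 g), fasted 7 h, dosed orally 6 h before ip injection of 0.2 mL 1% aqueous acetic acid. Stretching and writhing movements counted from minute 5 to 20 after irritant. ED50 evaluated graphically or by computerized least-squares curve fitting.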

Rattus norvegicus [14] = assay: Ulcerogenic effect after oral administration (intestinal ulcer); assay type: functional
In short: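 Nonfasted male rats (150–180 g) killed 24 h after oral dosing, and intestinal ulcers scored. Ulceration index = (mean degree × rats with ulcers / rats) × 100. ED100 (index 100) determined graphically.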

Rattus norvegicus [15] = assay: Antiarthritis activity against adjuvant-induced arthritis in rats administered po at 10 mg/kg; IA=Inactive; assay type: functional, organism-based; set-up: dose 10 mg/kg
Rattus norvegicus [16] = assay: Antiinflammatory activity against carrageenan-induced foot edema after peroral administration in rat; assay type: functional; conditions: po; in short: as §3
Rattus norvegicus [17] = assay: Antiarthritis activity against adjuvant-induced arthritis in rats at 25 mg/kg; IA=Inactive; assay type: functional, organism-based; set-up: dose 25 mg/kg
Mus musculus [18] = assay: Analgesic activity against acetic acid induced writhing test in mouse after peroral administration at 100 mg/kg; IA=Inactive
Mus musculus [19] = assay: Analgesic activity against acetic acid induced writhing test in mouse after peroral administration at 100 mg/kg; IA=Inactive; assay type: functional, organism-based; set-up: dose 100 mg/kg; in short: as §1
Mus musculus [20] = assay: Analgesic activity against acetic acid induced writhing test in mouse after peroral administration of 100 mg/kg; IA=Inactive; assay type: functional, organism-based; set-up: dose 100 mg/kg; in short: as §1
[21] = Mus musculus, po, read-out: ED50
[22] = Rattus norvegicus, po, read-out: ED50

CC(C)c1ccc2nc(C(F)(F)F)c(C(=O)Nc3nccs3)c(O)c2c1
ED50 (Mus musculus [1]; [21]): > 100 mg/kg
ED50 (Rattus norvegicus [2]): inactive

CCC(OC(C)=O)c1nc2c(C(F)(F)F)cccc2c(O)c1C(=O)Nc1nccs1 (stereo not given)
ED50 (Mus musculus [3]): inactive
ED50 (Rattus norvegicus [4]; [22]): 4 mg/kg

CCC(O)c1nc2c(C(F)(F)F)cccc2c(O)c1C(=O)Nc1nccs1 (stereo in doubt; 89)
ED50 (Mus musculus [1]): 3 mg/kg
ED100 (Rattus norvegicus [5]): 12 mg/kg
ED50 (Rattus norvegicus [6]): 2 mg/kg
ED50 (Rattus norvegicus [4]): 1.6 mg/kg
ED40 (Rattus norvegicus [7]): 5 mg/kg
IC50 [8]: 1100 nM
IC50 (Cyclooxygenase): 0.2 µM

O=C(Nc1nccs1)c1c(C(O)c2ccccc2)nc2c(C(F)(F)F)cccc2c1O (stereo not given)
ED50 (Mus musculus [3]): inactive
ED40 (Rattus norvegicus [9]): inactive
ED50 (Rattus norvegicus [10]): inactive

O=C(Nc1nccs1)c1c(-c2ccccc2)nc2c(C(F)(F)F)cccc2c1O
ED50 (Mus musculus [1]; [21]): 50 mg/kg
ED50 (Rattus norvegicus [11]): inactive

Cc1cc(NC(=O)c2cnc3c(C(F)(F)F)cccc3c2O)no1
ED50 (Mus musculus [12]): inactive

CCC(=O)OC(CC)c1nc2c(C(F)(F)F)cccc2c(O)c1C(=O)Nc1nccs1 (stereo in doubt; 102)
ED50 (Mus musculus [1]): 50 mg/kg
ED50 (Mus musculus [13]): 4.6 mg/kg
ED100 (Rattus norvegicus [5]): >300 mg/kg
ED100 (Rattus norvegicus [14]): >250 mg/kg
ED50 (Rattus norvegicus [6]): 0.7 mg/kg
ED50 (Rattus norvegicus [4]): 0.7 mg/kg
ED40 (Rattus norvegicus [7]): 4 mg/kg
IC50 [8]: 3000 nM
IC50 (Cyclooxygenase): 2.1 µM

O=C(Nc1nccs1)c1c(C(O)C2CCCCC2)nc2c(C(F)(F)F)cccc2c1O (stereo not given)
ED50 (Mus musculus [3]): inactive
ED50 (Rattus norvegicus [15]): inactive
ED40 (Rattus norvegicus [16]): > 100 mg/kg

Cc1cnc(NC(=O)c2cnc3c(C(F)(F)F)cccc3c2O)s1
ED50 (Mus musculus [12]): inactive

O=C(Nc1nccs1)c1c(Cc2ccccc2)nc2c(C(F)(F)F)cccc2c1O
ED50 (Mus musculus [1]; [21]): 40 mg/kg
ED50 (Rattus norvegicus [11]): inactive

O=C(Nc1nccs1)c1c(CO)nc2c(C(F)(F)F)cccc2c1O
ED50 (Rattus norvegicus [17]): inactive
ED50 (Mus musculus [18]): inactive

CC(=O)OC(c1nc2c(C(F)(F)F)cccc2c(O)c1C(=O)Nc1ccccn1)C(C)C (stereo not given)
ED50 (Mus musculus [19]): inactive
ED50 (Rattus norvegicus [4]; [22]): ≥ 5 mg/kg

Cn1ccnc1NC(=O)c1c(C(F)(F)F)nc2c(C(F)(F)F)cccc2c1O
ED50 (Mus musculus [20]): inactive
ED50 (Rattus norvegicus [2]): inactive

CCC(=O)OC(CC)c1nc2c(C(F)(F)F)cccc2c(O)c1C(=O)Nc1ccccn1 (stereo not given)
ED50 (Mus musculus [19]): inactive
ED50 (Rattus norvegicus [4]; [22]): > 5 mg/kg
